Bioassay records deposited in PubChem BioAssay by several laboratories.
The list is not random: actives were taken first. Their share in the collection is about 5.3%.
Calb FLC: C. albicans growth inhibition with fluconazole, primary screen, CaCi-2 strain, Alamar Blue fluorescence. hit rate 0.57% among 300,000. C. albicans CaCi-2 (fluconazole-resistant clinical isolate) + fluconazole, 48 h. growth inhibition, % (concentration not given with the values). AID 1979, 2009;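 active = growth inhibition above about 58% in most replicates, limit read from the data, passing the limit was not always enough; inconclusive = exactly half the replicates above a set limit; inactive = most replicates below a set limit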;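 also: all wells also contain fluconazole at 8 µg/ml as a sub-toxic cotreatment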
NALP3 yeast inh: NALP3 inflammasome inhibitors in reconstituted yeast, primary screen, luminescence, uHTS. Yeast reconstituted NLRP3/ASC/caspase-1, beta-gal luminescence, 24 h. inhibition, % at 10 µM. AID 2825, 2010. hit rate 0.39% among 330,000;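 active = inhibition of 50% or more; inactive = inhibition below 50%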
T cruzi repl: inhibitors of intracellular T. cruzi growth, primary screen, luminescence, NIH3T3 host cells; hit rate 1.4% among 300,000; inhibition, % (test concentration not listed); T. cruzi beta-gal in NIH3T3, 90 h; AID 1885, 2009;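 active = mean inhibition across valid replicates above about 55%, limit read from the data; inconclusive = mean below that limit but half or more replicates reach it; inactive = mean below it, under half of replicates reach it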;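 also: signal also drops with host cell toxicity which is not excluded here; higher percent means less beta-gal luminescence so fewer parasites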
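System – NIH/3T3 host cells with β-galactosidase reporter T. cruzi · Doses – single 50 nL compound addition per well in DMSO · Reagent – 5000 T. cruzi trypomastigotes/well · Medium – Low-serum DMEM with 2% FBS · Timing – ≥90 h infection period, 3 h prior cell attachment · Evaluation – parasite load inhibition, % · Technique – GalScreen luminescence, 60 min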
CSC inhib: cancer stem cell viability inhibitors, primary screen, luminescence | cancer stem cell-like cells viability | hit rate 1.1% among 300,000 | inhibition, % at 7.5 µM; in the data active = inhibition above about 75%; inconclusive = no clear call, values can overlap the other calls; tested in HMLE shEcad cells
Mdm2 MdmX PPI: inhibitors of human Mdm2-MdmX association, primary screen, cell-based, luminescence, split luciferase, SaOS-2, uHTS. hit rate 3% among 330,000. AID 485346, 2010. SaOS-2 split-luciferase Mdm2/MdmX complementation. inhibition, % at 8 µM. Protein Mdm4 (Homo sapiens) + E3 ubiquitin-protein ligase Mdm2 (Homo sapiens), …;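 active = inhibition of at least 50% at 8 µM in the primary screen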
Target sequence (O15151 whole entry, looked up): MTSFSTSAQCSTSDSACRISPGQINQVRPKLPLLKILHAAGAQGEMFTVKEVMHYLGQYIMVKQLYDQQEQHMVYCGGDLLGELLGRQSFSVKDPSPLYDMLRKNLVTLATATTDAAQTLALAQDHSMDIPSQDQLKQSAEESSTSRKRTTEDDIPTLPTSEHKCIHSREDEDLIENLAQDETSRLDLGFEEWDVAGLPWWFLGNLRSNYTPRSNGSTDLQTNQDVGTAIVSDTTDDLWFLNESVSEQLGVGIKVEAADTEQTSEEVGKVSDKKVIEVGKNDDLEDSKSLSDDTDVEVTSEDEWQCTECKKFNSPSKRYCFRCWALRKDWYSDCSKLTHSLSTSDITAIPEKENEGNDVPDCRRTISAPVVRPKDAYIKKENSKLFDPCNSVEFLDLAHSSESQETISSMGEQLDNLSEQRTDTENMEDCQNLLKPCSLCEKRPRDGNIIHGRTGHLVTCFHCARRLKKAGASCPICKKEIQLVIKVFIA
Target sequence (Q00987 whole entry, looked up): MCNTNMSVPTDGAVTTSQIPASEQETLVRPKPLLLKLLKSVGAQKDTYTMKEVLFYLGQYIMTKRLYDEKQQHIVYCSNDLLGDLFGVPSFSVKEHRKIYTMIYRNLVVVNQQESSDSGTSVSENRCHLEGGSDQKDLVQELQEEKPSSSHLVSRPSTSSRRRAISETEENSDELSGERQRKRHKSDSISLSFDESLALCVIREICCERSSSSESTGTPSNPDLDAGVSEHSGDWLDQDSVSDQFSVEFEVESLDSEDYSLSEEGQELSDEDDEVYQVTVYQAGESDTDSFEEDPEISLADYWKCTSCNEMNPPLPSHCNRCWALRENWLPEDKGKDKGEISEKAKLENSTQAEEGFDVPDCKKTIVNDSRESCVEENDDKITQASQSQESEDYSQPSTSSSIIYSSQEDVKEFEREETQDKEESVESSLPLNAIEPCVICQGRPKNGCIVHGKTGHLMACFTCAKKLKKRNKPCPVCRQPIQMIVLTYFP
Beta apoptosis: inhibitors of cytokine-induced beta cell apoptosis, primary screen, luminescence | INS-1E cytokine-induced death, ATP luminescence, 48 h; percent of positive-control rescue, neutral wells zero | protection from apoptosis, % (concentration not given with the values) | hit rate 0.8% among 300,000;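 active = Every replicate reaches about 75%, or at least half do and their mean reaches it too, limit read from the data; inconclusive = At least half of replicates reach the limit but their mean does not; inactive = Under half of replicates reach the limit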;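 also: higher means more ATP so stronger rescue from cytokine killing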
Of the large screens only hits and unclear results are named; the others gave an inactive call.

O=C(O)c1ccc(C=C(c2nc3ccccc3s2)c2nc3ccccc3s2)cc1	CSC inhib 82
Cc1c(F)cccc1NS(=O)(=O)c1ccc2c(c1)n(C)c(=O)c(=O)n2C	none
c1ccc(Cn2c3ccccc3c3nnc(SCCN4CCCCC4)nc32)cc1	T cruzi repl 69
COc1ccc(-c2c(C#N)c(SCC(=O)c3cc4ccccc4oc3=O)nc(C)c2C(=O)Nc2ccccc2)cc1	CSC inhib 105
Cn1cc(CNCc2ccc(OC(F)(F)F)cc2)c(-c2ccc3c(c2)OCCO3)n1	Beta apoptosis 141.5
COc1ccc(Cl)cc1C(=O)NNC(=O)COC(=O)c1ccc(Br)o1	none (no result: Calb FLC, T cruzi repl)
CCn1c2ccc(F)cc2c2nnc(SCCN3CCCCC3)nc21	T cruzi repl 63
COc1cc(/C=N/NC(=O)c2cccnc2)ccc1OC(=O)c1ccc([N+](=O)[O-])cc1	none
Cc1cccc(/C(N)=N/OC(=O)Cc2ccccc2)c1	none
CC(=O)NCCC(=O)Nc1nc(-c2ccc3ccccc3c2)cs1	T cruzi repl 59.7 (no result: CSC inhib, Beta apoptosis)
O=C(c1cc(-c2ccncc2)nc2ccc(Br)cc12)N1CCN(Cc2ccc3c(c2)OCO3)CC1	T cruzi repl 79
CC(=O)c1c(C)[nH]c(C(=O)OCC(=O)Nc2cccc(S(=O)(=O)N3CCCC3)c2)c1C	none
CC(CN1CCN(C)CC1)OC(=O)c1ccc(Cl)cc1 (configuration not stated)	T cruzi repl 59
CCOC(=O)c1c(NC(=O)COC(=O)c2ccccc2NC)sc(C(=O)N(C)C)c1C	T cruzi repl 58.7 (no result: CSC inhib)
CCCCC[n+]1cccc2c3ccccc3ccc21	T cruzi repl 73, Beta apoptosis 110
CCOC(=O)C1CCN(C(=O)c2ccc3c(=O)n4nc(Nc5cc(C)ccc5C)sc4nc3c2)CC1	Calb FLC 88
COc1ccc(/C(O)=C2/C(=O)C(=O)N(CCN3CCOCC3)C2c2cccnc2)cc1OC (configuration not stated)	none (no result: CSC inhib, Beta apoptosis)
COc1ccc(-c2c[n+](CC(=O)N3c4ccccc4Sc4ccccc43)c3n2CCC3)cc1	T cruzi repl 57.1
O=C(NCCc1ccc(Cl)cc1)c1ccc(CS(=O)Cc2ccccc2Cl)o1 (configuration not stated)	none
CC(=O)NC(=C(Cl)Cl)S(=O)(=O)c1ccccc1	none
CC(=O)c1cccc(N(CC(=O)N2CCOCC2)S(C)(=O)=O)c1	none (no result: CSC inhib, Beta apoptosis)
COc1ccc(CCNCc2cc(C)n(-c3ccc(OC)cc3)c2C)cc1	T cruzi repl 65.5
Cc1ccc(NS(=O)(=O)c2ccc(CCC(=O)NCCO)cc2)cc1	Calb FLC 112
Cc1c([N+](=O)[O-])nnn1-c1cc(Cl)cc(Cl)c1	T cruzi repl 63
O=C(c1cc(-c2ccncc2)nc2ccc(Cl)cc12)N1CCN(Cc2ccc3c(c2)OCO3)CC1	T cruzi repl 72
CCCCC1S/C(=N/N=C/c2ccco2)NC1=O (configuration not stated)	Calb FLC 100
CC(C)c1cc(-c2cc(-c3ccccc3)on2)nc(NC2CCCC2)n1	CSC inhib 85.0
Cc1cc(C)c2nc(-c3ccncc3)cc(C(=O)N3CCN(Cc4ccccc4Cl)CC3)c2c1	T cruzi repl 61 (no result: Beta apoptosis)
CC(C)(C)c1cc(NC(=O)Nc2ccc(Br)cc2Cl)no1	none
Cc1cc(C)c(C)c(Oc2ncnc(N)c2[N+](=O)[O-])c1	none
CCOc1ccc(S(=O)(=O)c2c[nH]c3ccc(C)cc3c2=O)cc1	none (no result: Beta apoptosis)
O=C(Nc1cccc(N2CCCC2)c1)c1cccs1	T cruzi repl 57
COc1ccc(NC(=O)/C(C#N)=C\c2ccc(-c3cc(C(=O)O)ccc3C)o2)cc1	none (no result: Beta apoptosis)
O=C(CCCCC(=O)Nc1ccc(F)cc1F)Nc1ccc(F)cc1F	Beta apoptosis 133
O=C(c1cc(-c2ccc(Br)cc2)on1)N1CCCC1	none
O=C(Nc1ccc2c(c1)OCO2)NC1CCN(Cc2ccccc2)CC1	T cruzi repl 56
CCOc1cc(N2CCOCC2)c(OCC)cc1NC(=O)c1ccccc1C	none
COc1ccc(NC(=O)CCN2CCN(S(=O)(=O)c3ccc(Br)cc3)CC2)cc1	none
Cc1ccccc1OCC(O)CN1CCN(C)CC1 (configuration not stated)	T cruzi repl 63
CCc1cccc2c(C(=O)CN3C(=O)NC(C)(c4cccc5ccccc45)C3=O)c[nH]c12 (configuration not stated)	T cruzi repl 66, CSC inhib 104
CCOc1ccc(-n2c(SCC(=O)NCc3ccco3)nc3c(c2=O)SCC3)cc1	none (no result: Calb FLC, T cruzi repl)
